The results in this text go back to ChEMBL document CHEMBL2413007, “Synthesis of polysubstituted benzofuran derivatives as novel inhibitors of parasitic growth” (Bioorg Med Chem, 2013).

One assay has as its system Plasmodium falciparum. The experiment in a line: Antiplasmodial activity against erythrocytic stages of chloroquine-resistant Plasmodium falciparum FcB1/Columbia incubated for 24 hrs followed by [3H]-hypoxanthine addition measured after 24 hrs by liquid scintillation spectrometry. The assay is classed as functional, organism-based. In outline: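 Asynchronous FcB1/Colombia cultured on human erythrocytes in RPMI 1640 + 8% heat-inactivated human serum, 37 °C, 3% CO₂/6% O₂/91% N₂. DMSO stocks 10 mM, two-fold serial dilutions; 1% parasitaemia, 1% final haematocrit. 24 h drug exposure, then 0.5 µCi [³H]-hypoxanthine per well, 24 h more; freeze-thaw, filter harvest, scintillation counting versus untreated same-plate control. IC50 from concentration–response curve; mean ± SD of several independent experiments; chloroquine control.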

Assay [1] deals with Trypanosoma brucei gambiense. The assay can be described thus: Antitrypanosomal activity against Trypanosoma brucei gambiense Feo bloodstream form after 72 hrs by fluorescence assay. The class given is functional, organism-based. Put shortly: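 Bloodstream forms of strain Feo grown in HMI9 with 10% FCS, 37 °C, 5% CO₂. Log-phase cells harvested by centrifugation (3000g) and used at once, seeded at 3 × 10⁴ cells/ml. Inhibitor concentration series, final DMSO ≤1%. Resazurin added after 72 h (final 45 µM), fluorescence (ex 530/em 590 nm) read 4 h later. Inhibition relative to untreated parasites; triplicates, experiment repeated twice.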

By IC50 is commonly meant the midpoint of a concentration-inhibition curve. A higher IC50 goes with a need for much substance.

With `COc1ccc(-c2oc3cccc(OC)c3c2C(=O)c2ccc(OC(=O)C(C)(C)C)c(OC)c2)cc1`, the values for the IC50 (in the assay on Plasmodium falciparum; in assay [1]) were greater than 50 µM and 8.4 µM, respectively.
The matching figures for `O=C(c1ccc([N+](=O)[O-])cc1)c1c(-c2ccccc2)oc2ccccc12`: greater than 50 µM and greater than 50 µM.
With `O=C(Oc1cccc2oc(-c3ccccc3)cc12)c1ccc(Cl)cc1`, the IC50 in the assay with Plasmodium falciparum was greater than 25 µM; in assay [1], 1.6 µM.
As to `COc1ccc(-c2cc3c(OC(=O)c4c(O)cc(OC)cc4OC)cccc3o2)cc1`, the IC50 in the assay on Plasmodium falciparum was 7.9 µM; in assay [1] it was greater than 50 µM.
The matching figures for `CCOc1ccc2ccccc2c1C(=O)Oc1cccc2oc(C3CC3)cc12`: greater than 25 µM and 6.4 µM.
Take `COc1ccc(-c2oc3cccc(OC)c3c2C(=O)c2cccc3ccccc23)cc1`: the IC50 in the assay on Plasmodium falciparum is greater than 50 µM; in assay [1], 12.4 µM.
Consider `COc1ccc(-c2oc3cccc(OC)c3c2C(=O)c2ccc(Cl)cc2)cc1`, for which the half-maximal inhibitory concentration (IC50) with Plasmodium falciparum was greater than 50 µM; in assay [1] it was 5.5 µM.
The matching figures for `O=C(Oc1cccc2oc(-c3ccccc3)cc12)c1cccc2ccccc12`: greater than 25 µM and 21.3 µM.
As for `COc1ccc(C(=O)c2c(C3CC3)oc3cccc(O)c23)cc1`, the IC50 was greater than 50 µM in the assay on Plasmodium falciparum and 3.7 µM in assay [1].
`O=C(c1cccc2ccccc12)c1c(C2CC2)oc2cccc(O)c12`: the IC50 in the assay on Plasmodium falciparum was greater than 50 µM; in assay [1], 4.6 µM.
With `CCOc1ccc2ccccc2c1C(=O)Oc1cccc2oc(-c3ccccc3)cc12`, the IC50 with Plasmodium falciparum is greater than 50 µM; in assay [1], 6.7 µM.
The corresponding values for `COc1ccc(-c2cc3c(OC(=O)c4ccccc4)cccc3o2)cc1` are greater than 25 µM and 3.2 µM.
Take `N=C(N)c1ccc(OCCCCCOc2ccc(C(=N)N)cc2)cc1` [PENTAMIDINE]: it took 0.011 µM to reach half-maximal inhibition in assay [1] (IC50).
Take `COc1ccc(-c2cc3c(OC(=O)c4cccc5ccccc45)cccc3o2)cc1`: the half-inhibitory concentration (IC50) with Plasmodium falciparum was greater than 50 µM; in assay [1], 14.9 µM.
The corresponding values for `COc1ccc(-c2oc3ccccc3c2C(=O)c2ccc([N+](=O)[O-])cc2)cc1` are greater than 50 µM and greater than 50 µM.
As to `O=C(Oc1cccc2oc(C3CC3)cc12)c1ccc(Cl)cc1`, the figures for the 50% inhibitory concentration (IC50) (in the assay on Plasmodium falciparum; in assay [1]) were greater than 50 µM and 7.1 µM, respectively.
As for `Cc1cc(C)cc(-c2cc3c(OC(=O)c4ccccc4)cccc3o2)c1`, the IC50 turned out to be 6 µM in the assay with Plasmodium falciparum and 2 µM in assay [1].
Consider `COc1ccc(-c2oc3cccc(OC)c3c2C(=O)c2c(OC)cc(OC)cc2OC)cc1`, for which the IC50 (in the assay with Plasmodium falciparum; in assay [1]) was greater than 50 µM throughout.
In the case of `O=C(Oc1cccc2oc(-c3ccccc3)cc12)c1ccccc1`, the results for the half-inhibitory concentration (IC50) (with Plasmodium falciparum; in assay [1]) were greater than 25 µM and 14 µM, respectively.
For `COc1ccc(-c2cc3c(OC(=O)c4ccc(Cl)cc4)cccc3o2)cc1`, the values for the IC50 (with Plasmodium falciparum; in assay [1]) were greater than 25 µM and 1.5 µM, respectively.
Consider `O=C(Oc1cccc2oc(C3CC3)cc12)c1ccc([N+](=O)[O-])cc1`, for which the values for the IC50 (in the assay with Plasmodium falciparum; in assay [1]) were greater than 50 µM and 12.2 µM, respectively.
Regarding `COc1ccc(-c2oc3ccccc3c2C(=O)c2ccccc2)cc1`, the IC50 in the assay with Plasmodium falciparum is greater than 50 µM; in assay [1] it was 21.2 µM.
The corresponding values for `O=C(Oc1cccc2oc(C3CC3)cc12)c1ccccc1` are greater than 50 µM and 14.7 µM.
Consider `COc1ccc(C(=O)Oc2cccc3oc(-c4ccccc4)cc23)cc1`, for which the IC50 in the assay with Plasmodium falciparum is greater than 25 µM; in assay [1], 1.7 µM.
Take `O=C(c1ccccc1)c1c(C2CC2)oc2ccccc12`: the IC50 with Plasmodium falciparum was greater than 50 µM; in assay [1], 20.9 µM.
On to `COc1ccc(-c2oc3ccccc3c2C(=O)c2c(O)cc(OC)cc2OC)cc1`, for which the IC50 is greater than 25 µM in the assay with Plasmodium falciparum and 6.7 µM in assay [1].
With `COc1ccc(-c2cc3c(OC(=O)c4ccc([N+](=O)[O-])cc4)cccc3o2)cc1`, the IC50 in the assay with Plasmodium falciparum was greater than 50 µM; in assay [1], 1.7 µM.
In the case of `COc1ccc(C(=O)c2c(-c3ccc(OC)cc3)oc3cccc(OC)c23)cc1`, the figures for the IC50 (with Plasmodium falciparum; in assay [1]) were greater than 25 µM and 8.3 µM, respectively.
Turning to `COc1ccc(C(=O)c2c(-c3ccc(OC)cc3)oc3cccc(O)c23)cc1`, the results for the IC50 (in the assay with Plasmodium falciparum; in assay [1]) were greater than 25 µM and 7.7 µM, respectively.
As for `CCOc1ccc2ccccc2c1C(=O)c1c(-c2ccc(OC)cc2)oc2cccc(O)c12`, the IC50 is greater than 25 µM with Plasmodium falciparum and 1.5 µM in assay [1].
The corresponding values for `COc1ccc(-c2oc3cccc(O)c3c2C(=O)c2cccc3ccccc23)cc1` are greater than 50 µM and 4.2 µM.
On to `COc1ccc(C(=O)Oc2cccc3oc(-c4ccc(OC)cc4)cc23)cc1`, for which the values for the IC50 (in the assay with Plasmodium falciparum; in assay [1]) were 11.2 µM and 1.8 µM, respectively.
In the case of `COc1ccc(C(=O)Oc2cccc3oc(C4CC4)cc23)cc1`, the IC50 was greater than 50 µM in the assay on Plasmodium falciparum and 2.7 µM in assay [1].
On to `O=C(Oc1cccc2oc(C3CC3)cc12)c1cccc2ccccc12`, for which the results for the IC50 (in the assay on Plasmodium falciparum; in assay [1]) were greater than 50 µM and 12.6 µM, respectively.
Consider `O=C(c1ccccc1)c1c(-c2ccccc2)oc2ccccc12`, for which the results for the IC50 (with Plasmodium falciparum; in assay [1]) were greater than 50 µM and 15.5 µM, respectively.
Consider `CCOc1ccc2ccccc2c1C(=O)c1c(C2CC2)oc2cccc(O)c12`, for which the figures for the IC50 (in the assay on Plasmodium falciparum; in assay [1]) were greater than 25 µM and 2 µM, respectively.
Take `CCOc1ccc2ccccc2c1C(=O)Oc1cccc2oc(-c3ccc(OC)cc3)cc12`: the IC50 in the assay with Plasmodium falciparum is greater than 50 µM; in assay [1], 7.7 µM.
The corresponding values for `COc1ccc(-c2oc3cccc(O)c3c2C(=O)c2ccccc2)cc1` are greater than 25 µM and 6.5 µM.
`O=C(Oc1cccc2oc(-c3ccccc3)cc12)c1ccc([N+](=O)[O-])cc1`: the IC50 with Plasmodium falciparum is greater than 25 µM; in assay [1], 1.8 µM.
The matching figures for `COc1ccc(-c2oc3cccc(OC)c3c2C(=O)c2ccccc2)cc1`: greater than 50 µM and 11.8 µM.
